Experimental data taken from ChEMBL document CHEMBL1154824, “Synthesis and biological activity of derivatives of the marine quinone avarone” (Eur J Med Chem, 2010).
In brackets after ≈: the same amount, converted by molar mass. Activity calls are given as the source filed them. No cut-off for these calls is given here.

Columns and labels:
[1] = test system: K562; assay: Cytotoxicity against human K562 cells by MTT assay; format: functional, cell-based
[2] = Cytotoxicity against human Fem-X cells assessed as decrease in total cellular protein by kenacid blue R binding method; format: functional, cell-based
[3] = test system: Escherichia coli; assay: Antibacterial activity against Escherichia coli ATCC 35218 by serial dilution method; format: functional
[4] = test system: Staphylococcus aureus; assay: Antibacterial activity against Staphylococcus aureus ATCC 25923 by serial dilution method; format: functional
[5] = test system: Artemia salina; assay: Toxicity against freshly hatched nauplii of brine shrimp after 24 hrs; format: organism-based; conditions: in vivo
[6] = test system: HeLa; assay: Cytotoxicity against human HeLa cells assessed as decrease in total cellular protein by kenacid blue R binding method; format: functional, cell-based
[7] = test system: PBMC; assay: Cytotoxicity against human PBMC cells by MTT assay; format: cell-based
[8] = test system: PBMC; assay: Cytotoxicity against human phytohemagglutininin-stimulated PBMC cells assessed as growth inhibition by MTT assay; format: cell-based
[9] = test system: MCF7; assay: Cytotoxicity against human MCF7 cells after 48 hrs by sulforhodamine B assay; format: functional; conditions: MCF7, 48 h
Method in brief: (§1)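 Tested at NIH-NCI against the 60 human tumor cell line panel. Each line was exposed to at least five concentrations for 48 h. Growth and survival were read by the sulforhodamine test.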

[10] = test system: SK-MEL-2; assay: Cytotoxicity against human SK-MEL-2 cells after 48 hrs by sulforhodamine B assay; format: functional; conditions: SK-MEL-2, 48 h; method in brief: as §1
[11] = test system: RPMI-8226; assay: Cytotoxicity against human RPMI8226 cells after 48 hrs by sulforhodamine B assay; format: functional; conditions: RPMI-8226, 48 h; method in brief: as §1
[12] = test system: CCRF-CEM; assay: Cytotoxicity against human CCRF-CEM cells after 48 hrs by sulforhodamine B assay; format: functional; method in brief: as §1
[13] = test system: IGROV-1; assay: Cytotoxicity against human IGROV1 cells after 48 hrs by sulforhodamine B assay; format: functional; conditions: IGROV-1, 48 h; method in brief: as §1
[14] = test system: Human immunodeficiency virus; assay: Antiviral activity against HIV infected in human T4 lymphocytes assessed as protection from HIV-induced cytopathogenicity at 2 uM; format: functional
[15] = Cytotoxicity against human colon cancer cells after 48 hrs by sulforhodamine B assay; format: functional; conditions: Cancer cell lines; method in brief: as §1
[16] = Cytotoxicity against human prostate cancer cells after 48 hrs by sulforhodamine B assay; format: functional; conditions: Cancer cell lines; method in brief: as §1
[17] = test system: MDA-MB-435; assay: Cytotoxicity against human MDA-MB-435 cells after 48 hrs by sulforhodamine B assay; format: functional; conditions: MDA-MB-435, 48 h; method in brief: as §1
[18] = test system: K562; assay: Cytotoxicity against human K562 cells after 48 hrs by sulforhodamine B assay; format: functional; conditions: K562, 48 h; method in brief: as §1
[19] = test system: T47D; assay: Cytotoxicity against human T47D cells after 48 hrs by sulforhodamine B assay; format: functional; method in brief: as §1
[20] = test system: HOP-92; assay: Cytotoxicity against human HOP92 cells after 48 hrs by sulforhodamine B assay; format: functional; conditions: HOP-92, 48 h; method in brief: as §1
[21] = test system: RXF 393; assay: Cytotoxicity against human RXF393 cells after 48 hrs by sulforhodamine B assay; format: functional; conditions: RXF 393, 48 h; method in brief: as §1
[22] = test system: MOLT-4; assay: Cytotoxicity against human MOLT4 cells after 48 hrs by sulforhodamine B assay; format: functional; conditions: MOLT-4, 48 h; method in brief: as §1
[23] = Cytotoxicity against human T4 lymphocytes
[24] = test system: LOX IMVI; assay: Cytotoxicity against human LOXIMVI cells after 48 hrs by sulforhodamine B assay; format: functional; method in brief: as §1
[25] = test system: NCI-H23; assay: Cytotoxicity against human NCI-H23 cells after 48 hrs by sulforhodamine B assay; format: functional; conditions: NCI-H23, 48 h; method in brief: as §1
[26] = Cytotoxicity against human CNS cancer cells after 48 hrs by sulforhodamine B assay; format: functional; conditions: Cancer cell lines; method in brief: as §1

Row | Compound | IC50 [1] [µM] | IC50 [2] [µM] | MIC [3] | MIC [4] | LC50 [5] | IC50 [6] [µM] | further results
1 | CCCCCCCCSC1=CC(=O)C(C[C@]2(C)[C@@H](C)CC[C@]3(C)C(C)=CCC[C@@H]23)=CC1=O | > 100 | > 100 | 25 mg/L (≈ 54.7 µM) | inactive | Not Active | > 100 | 
2 | CC1=CCC[C@H]2[C@](C)(CC3=CC(=O)C=CC3=O)[C@@H](C)CC[C@]12C [AVARONE] | 4.9 | 23.9 | 25 mg/L (≈ 80 µM) | 6.25 mg/L (≈ 20 µM) | 0.14 ppm | 26.8 | IC50 [7]: 4.8 µM; IC50 [8]: 4.5 µM
3 | CC1=CCC[C@H]2[C@](C)(CC3=CC(=O)C(SCC(C)C)=CC3=O)[C@@H](C)CC[C@]12C | 39 | 89.5 | 25 mg/L (≈ 62.4 µM) | 50 mg/L (≈ 125 µM) | 0.17 ppm | 98 | GI50 [9]: 7.24 µM; GI50 [10]: 20.9 µM; GI50 [11]: 3.8 µM; GI50 [12]: 1.35 µM; GI50 [13]: 10 µM; Activity [14]: 28.5%; GI50 [15]: > 10 µM; GI50 [16]: > 10 µM; GI50 [17]: 15.5 µM; GI50 [18]: 4.47 µM; GI50 [19]: 2.63 µM; GI50 [20]: 4.79 µM; GI50 [21]: 6.76 µM; GI50 [22]: 2.29 µM; Activity [23]: Toxic; GI50 [24]: 4.07 µM; GI50 [25]: 5.5 µM; GI50 [26]: > 10 µM
4 | CC1=CCC[C@H]2[C@](C)(CC3=CC(=O)C=C(Sc4ccccc4)C3=O)[C@@H](C)CC[C@]12C | 17.4 | 41.5 | inactive | 12.5 mg/L (≈ 29.7 µM) | 32.33 ppm | 54.8 | 
5 | C[C@H]1c2cccc(O)c2C(=O)C2=C(O)[C@]3(O)C(=O)C(C(N)=O)=C(O)[C@@H](N(C)C)[C@@H]3[C@@H](O)[C@@H]21.O [DOXYCYCLINE] |  |  | 2 mg/L | 4 mg/L |  |  | 
6 | CNC1=CC(=O)C(C[C@]2(C)[C@@H](C)CC[C@]3(C)C(C)=CCC[C@@H]23)=CC1=O | 9.3 | 2.4 | inactive | inactive | 0.34 ppm | 12.6 | IC50 [7]: > 100 µM; IC50 [8]: > 100 µM
7 | CC1=CCC[C@H]2[C@](C)(CC3=CC(=O)C(SC(C)C)=CC3=O)[C@@H](C)CC[C@]12C | 47.5 | 86 | inactive | inactive | 0.44 ppm | 67 | 
